Measurements: ChEMBL document CHEMBL1148810, “Design, synthesis, and preliminary pharmacological evaluation of new quinoline derivatives as nicotinic ligands” (J Med Chem, 2007)
Active and inactive are the calls of the source.

What was measured:
Mus musculus = assay: Analgesic activity in mouse at 5 mg/kg, ip by hot plate test […]; type: functional, organism-based; parameters: dose 5 mg/kg
Outline: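 Mice were placed on a stainless steel surface held at 52.5 ± 0.1 °C, and dosing was i.p. at 5 mg/kg. Paw-licking latency (s) was timed by stopwatch before and 15, 30, 45 and 60 min after dosing. Mice with pretest scores below 12 or above 18 s were excluded, and the cutoff was 45 s. Ten mice per group; mean ± SEM.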

[1] = target: Neuronal acetylcholine receptor subunit alpha-7 (Rattus norvegicus, UniProt Q05941); assay: Displacement of [3H]alpha-bungarotoxin from alpha-7 nAChR in rat cerebral cortex; type: tissue-based
[2] = target: T1, Neuronal acetylcholine receptor; alpha4/beta2 (Rattus norvegicus, UniProt P09483+P12390); assay: Displacement of [3H]epibatidine from alpha-4-beta-2 nAChR in rat cerebral cortex; type: tissue-based
Outline: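 Rat cerebral cortex was used in competition binding against [³H]-epibatidine, with amines tested as oxalate salts. Ki values were derived, and subtype selectivity was taken from comparison with Ki values obtained on the same tissue.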

[3] = target: T1, Neuronal acetylcholine receptor; alpha4/beta2; assay: Displacement of [3H]cytisine from alpha-4-beta-2 nAChR in rat cerebral cortex; type: tissue-based
Outline: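 Rat cerebral cortex membranes labelled with [³H]-cytisine, which marks α4β2* receptors. Compounds were tested for displacement up to 10 µM, with amines used as oxalate salts. Ki values were determined.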

Chain of Neuronal acetylcholine receptor subunit alpha-7 (Q05941 whole entry): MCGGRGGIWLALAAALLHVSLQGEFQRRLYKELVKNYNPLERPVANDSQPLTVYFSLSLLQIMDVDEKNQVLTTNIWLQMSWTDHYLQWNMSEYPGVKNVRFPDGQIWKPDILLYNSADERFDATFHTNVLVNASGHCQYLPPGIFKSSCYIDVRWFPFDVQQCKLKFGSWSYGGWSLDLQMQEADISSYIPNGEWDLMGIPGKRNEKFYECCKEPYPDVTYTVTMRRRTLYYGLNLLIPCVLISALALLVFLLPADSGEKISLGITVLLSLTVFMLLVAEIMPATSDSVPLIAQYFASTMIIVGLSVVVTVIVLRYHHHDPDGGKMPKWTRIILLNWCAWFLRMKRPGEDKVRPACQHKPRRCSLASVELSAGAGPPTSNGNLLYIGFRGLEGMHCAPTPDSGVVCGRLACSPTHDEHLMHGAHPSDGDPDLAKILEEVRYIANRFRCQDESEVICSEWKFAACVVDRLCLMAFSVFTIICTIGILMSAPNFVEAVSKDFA
T1 sequence (P09483 whole entry): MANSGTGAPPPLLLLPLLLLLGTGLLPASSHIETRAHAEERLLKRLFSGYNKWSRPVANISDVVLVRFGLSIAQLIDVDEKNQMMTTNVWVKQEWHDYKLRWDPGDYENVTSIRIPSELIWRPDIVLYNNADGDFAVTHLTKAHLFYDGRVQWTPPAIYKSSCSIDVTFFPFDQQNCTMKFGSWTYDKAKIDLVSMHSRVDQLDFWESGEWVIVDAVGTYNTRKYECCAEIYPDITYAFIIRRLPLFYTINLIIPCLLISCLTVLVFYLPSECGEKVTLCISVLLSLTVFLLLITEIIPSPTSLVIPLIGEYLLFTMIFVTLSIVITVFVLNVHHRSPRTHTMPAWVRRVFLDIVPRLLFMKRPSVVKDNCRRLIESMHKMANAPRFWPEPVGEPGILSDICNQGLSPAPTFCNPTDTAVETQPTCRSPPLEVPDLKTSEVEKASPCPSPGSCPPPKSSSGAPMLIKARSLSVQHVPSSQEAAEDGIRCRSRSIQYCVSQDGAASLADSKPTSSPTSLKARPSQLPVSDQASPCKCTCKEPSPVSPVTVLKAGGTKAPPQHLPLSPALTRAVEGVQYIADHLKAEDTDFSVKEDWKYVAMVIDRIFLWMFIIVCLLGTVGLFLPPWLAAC
T1 sequence (P12390 whole entry): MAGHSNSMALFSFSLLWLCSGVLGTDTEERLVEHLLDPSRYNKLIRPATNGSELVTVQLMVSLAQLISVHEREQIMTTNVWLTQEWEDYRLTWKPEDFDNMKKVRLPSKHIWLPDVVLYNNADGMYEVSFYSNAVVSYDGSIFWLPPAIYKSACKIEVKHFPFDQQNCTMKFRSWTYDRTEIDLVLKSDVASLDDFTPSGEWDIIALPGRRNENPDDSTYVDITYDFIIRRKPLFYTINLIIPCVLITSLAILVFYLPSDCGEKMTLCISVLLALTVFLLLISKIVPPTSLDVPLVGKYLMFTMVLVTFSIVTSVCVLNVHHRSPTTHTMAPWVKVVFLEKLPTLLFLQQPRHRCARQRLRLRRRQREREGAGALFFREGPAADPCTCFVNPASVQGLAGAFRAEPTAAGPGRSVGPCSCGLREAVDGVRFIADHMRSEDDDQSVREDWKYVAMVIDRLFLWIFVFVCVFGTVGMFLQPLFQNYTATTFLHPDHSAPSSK

Row | Structure (SMILES) | Activity (Mus musculus) | Ki [1] [nM] | Ki [2] [nM] | Ki [3] [nM]
1 | C[N+]1(C)CCC[C@H]1c1ccc2ncccc2c1 | Active | 1570 | 42 | 16
2 | C[N+]1(C)CCCC1c1ccc2ncccc2c1 (racemic) | Dose-dependent effect |  |  | 45
3 | CN1CCC[C@H]1c1ccc2ncccc2c1 |  | 42000 | 124 | 90
4 | CN1CCCC1c1ccc2ncccc2c1 (racemic) | Dose-dependent effect |  |  | 132
5 | C[N+]1(C)CCC[C@@H]1c1ccc2ncccc2c1 |  | 90 | 1400 | 220
6 | C[N+](C)(C)CCC#Cc1ccc2ncccc2c1 |  | 142 | 6800 | 
7 | CN1CCC[C@@H]1c1ccc2ncccc2c1 |  | 8100 | 2100 | 1950
